Measurements published in ChEMBL document CHEMBL1944511, “Bakuchiol derivatives as novel and potent cytotoxic agents: a report” (Eur J Med Chem, 2012).

What was measured:
[1] = system: A549; test: Growth inhibition of human A549 cells at 1 uM after 48 hrs by sulpharhodamine B assay; assay type: functional; settings: A549, 48 h, read-out: GI
Method in brief: (§1)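 This is the SRB protein-stain assay on adherent cells in RPMI-1640/MEM with 10% FCS. Each compound in DMSO (vehicle <0.2%) was applied at a single fixed concentration for 48 h. Cells were fixed with TCA and stained with SRB, and the dye was solubilised in Tris and read at 570/620 nm. Percent growth inhibition is relative to vehicle-treated controls, reported as mean ± SD of three experiments run in triplicate.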

[2] = system: MCF7; test: Growth inhibition of human MCF7 cells at 1 uM after 48 hrs by sulpharhodamine B assay; assay type: functional; settings: MCF7, 48 h, read-out: GI; method in brief: as §1

## COc1cccc2c1C(=O)c1c(O)c3c(c(O)c1C2=O)C[C@@](O)(C(=O)CO)C[C@@H]3O[C@H]1C[C@H](N)[C@H](O)[C@H](C)O1 [DOXORUBICIN]
[1]
  inhibition of growth at 1 µM: 76%
[2]
  inhibition of growth at 1 µM: 85%
